Data as given in ChEMBL document CHEMBL4706504, “Hit-to-lead optimization of a latency-associated nuclear antigen inhibitor against Kaposi's sarcoma-associated herpesvirus infections” (Eur J Med Chem, 2020).
Active and inactive are the calls of the source. The calls are words filed in the database; no cut-off is given here.

Key:
Human gammaherpesvirus 8 [1] = assay: (§1) Inhibition of Kaposi's sarcoma herpesvirus C-terminal His-tagged oligomerization deficient LANA DBD (1008 to 1146 residues) K1055E/K1138S/K1140D/K1141D/R1039Q/R1040Q/A1121E/K1109A/D1110A mutant expressed in Escherichia coli BL21(DE3) assessed as inhibition of LANA interaction with fluorescently-labelled viral DNA LBS2 probe at 500 uM preincubated with LANA-DBD for 60 mins followed by addition of DNA probe and measured after 90 mins by flourescence polarization assay; details: time 150.0 min
[2] = as §1, with “probe” for “probe at 500 uM”; set-up: species or system Human gammaherpesvirus 8
Method in brief: (§2)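 FP competition of DNA binding, using the oligomerization-deficient LANA DBD mutant (aa 1008-1146, nine point mutations). Probes were LBS1, LBS2 or LBS3. Values are IC50 from the average of duplicates ± standard deviation.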

Human gammaherpesvirus 8 [3] = assay: as §1, with “5'-Dy682-labeled” for “fluorescently-labelled”, “LBS1” for “LBS2”, “30” for “90”, “Electrophoretic mobility shift” for “flourescence polarization”; details: time 90.0 min
Human gammaherpesvirus 8 [4] = assay: (§3) Inhibition of Kaposi's sarcoma herpesvirus wild type LANA CTD (934 to 1162 residues) expressed in Escherichia coli BL21 (DE3) assessed as inhibition of LANA interaction with 5'-Dy682-labeled viral DNA LBS1 probe at 250 uM preincubated with LANA CTD for 60 mins followed by addition of DNA probe and measured after 30 mins by Electrophoretic mobility shift assay; details: time 90.0 min
[5] = as §1, with “LBS3” for “LBS2”, “probe” for “probe at 500 uM”; set-up: species or system Human gammaherpesvirus 8; method in brief: as §2
Human gammaherpesvirus 8 [6] = assay: Inhibition of Kaposi's sarcoma herpesvirus C-terminal His-tagged oligomerization deficient LANA DBD (1008 to 1146 residues) K1055E/K1138S/K1140D/K1141D/R1039Q/R1040Q/A1121E/K1109A/D1110A mutant expressed in Escherichia coli BL21(DE3) assessed as inhibition of LANA interaction with 5'-Dy682-labeled …; details: dose 250.0 µM, time 90.0 min
[7] = as §1, with “LBS1” for “LBS2”, “probe” for “probe at 500 uM”; set-up: species or system Human gammaherpesvirus 8; method in brief: as §2
[8] = as §3, with “probe” for “probe at 250 uM”; set-up: species or system Human gammaherpesvirus 8
Method in brief: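 GST-tagged KSHV LANA CTD (aa934-1162), wild type and unmutated, binding an LBS1 probe in EMSA. Compounds were first screened at a single fixed final concentration, then run in a dose-response EMSA. LANA-DNA complex (upper) band intensities were normalized to 0-100% inhibition. IC50 came from a four-parameter dose-response fit.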

[9] = as §1, with “5'-Dy682-labeled” for “fluorescently-labelled”, “LBS1” for “LBS2”, “probe” for “probe at 500 uM”, “30” for “90”, “Electrophoretic mobility shift” for “flourescence polarization”; set-up: species or system Human gammaherpesvirus 8
Human gammaherpesvirus 8 [10] = assay: Binding affinity to Kaposi's sarcoma herpesvirus C-terminal His-tagged oligomerization deficient LANA DBD (1008 to 1146 residues) K1055E/K1138S/K1140D/K1141D/R1039Q/R1040Q/A1121E/K1109A/D1110A mutant expressed in Escherichia coli BL21(DE3) at 500 uM by STD-NMR analysis
Human gammaherpesvirus 8 [11] = assay: as §1, with “5'-Dy682-labeled” for “fluorescently-labelled”, “LBS1+2” for “LBS2”, “62.5” for “500”, “30” for “90”, “Electrophoretic mobility shift” for “flourescence polarization”; details: time 90.0 min
Method in brief: (§4)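 EMSA with the LANA DBD mutant as a dose-dependent test against higher-order complexes. Combined probes were LBS1+2 and LBS2+1+3. Inhibition was judged from loss of the LANA-DNA complex band.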

Human gammaherpesvirus 8 [12] = assay: as §1, with “5'-Dy682-labeled” for “fluorescently-labelled”, “LBS1+2+3” for “LBS2”, “125” for “500”, “30” for “90”, “Electrophoretic mobility shift” for “flourescence polarization”; details: time 90.0 min; method in brief: as §4

Structure (SMILES)	IC50 [2] [µM]	inhibition (Human gammaherpesvirus 8 [3])	further results
Cc1cnccc1-n1cc(-c2ccc(C(=O)O)cc2)nn1			inhibition (Human gammaherpesvirus 8 [1]): inactive
Cc1cc(Sc2ccccc2)ncc1-n1cc(-c2ccc(C(=O)O)cc2)nn1	175	inactive	
O=C(O)c1ccc(-c2cn(-c3cncc4ccccc34)nn2)cc1	33	96%	
O=C(O)c1ccc(-c2cn(-c3cncc(-c4ccccc4)c3Cl)nn2)cc1	38	100%	inhibition (Human gammaherpesvirus 8 [4]): inactive; IC50 [5]: 45 µM; inhibition (Human gammaherpesvirus 8 [6]): inactive; IC50 [7]: 55 µM
COc1ccccc1-c1cncc(-n2cc(-c3ccc(C(=O)O)cc3)nn2)c1			inhibition (Human gammaherpesvirus 8 [1]): inactive
CC(C)Nc1ccc(-n2cc(-c3ccc(C(=O)O)cc3)nn2)cn1	> 250		
Cc1cc(Oc2cccc(F)c2)ncc1-n1cc(-c2ccc(C(=O)O)cc2)nn1	122	inactive	
O=C(O)c1ccc(-c2cn(-c3cncc(-c4cccc(CO)c4)c3)nn2)cc1	> 250		
Cc1cc(-c2ccccc2)ncc1-n1cc(-c2ccc(C(=O)O)cc2)nn1	36	36%	
CNc1ccc(-n2cc(-c3ccc(C(=O)O)cc3)nn2)cn1			inhibition (Human gammaherpesvirus 8 [1]): inactive
N#Cc1ccc(-n2cc(-c3ccc(C(=O)O)cc3)nn2)cn1	52	inactive	
COc1ccc(-c2cncc(-n3cc(-c4ccc(C(=O)O)cc4)nn3)c2)cc1			inhibition (Human gammaherpesvirus 8 [1]): inactive
COc1ccc(-n2cc(-c3ccc(C(=O)O)cc3)nn2)cn1	218	11%	
Cc1cc(Oc2ccc(F)cc2)ncc1-n1cc(-c2ccc(C(=O)O)cc2)nn1	134	inactive	
O=C(O)c1ccc(-c2cn(-c3cccnc3)nn2)cc1	17	82%	inhibition (Human gammaherpesvirus 8 [4]): inactive; IC50 [8]: 435 µM; IC50 [5]: 19 µM; IC50 [7]: 20 µM; IC50 [9]: 426 µM
Cc1ccncc1-n1cc(-c2ccc(C(=O)O)cc2)nn1	86	39%	
NC(=O)c1ccc(-c2cn(-c3cccnc3)nn2)cc1			inhibition (Human gammaherpesvirus 8 [1]): inactive
Nc1ccc(-c2cn(-c3cccnc3)nn2)cc1	> 250		
COC(=O)c1ccc(-c2cn(-c3cccnc3)nn2)cc1			inhibition (Human gammaherpesvirus 8 [1]): inactive
O=C(O)c1ccc(-c2cn(-c3ccc(Oc4ccccc4)nc3)nn2)cc1			inhibition (Human gammaherpesvirus 8 [1]): inactive
O=C(O)c1ccc(-c2cn(-c3cncc(-c4ccoc4)c3)nn2)cc1	19	34%	
O=C(O)c1ccc(-c2cn(-c3cnc4ccccc4c3)nn2)cc1	70	61%	
O=C(O)c1ccc(-c2cn(-c3cccnc3)nn2)cc1Cl			inhibition (Human gammaherpesvirus 8 [1]): inactive
COc1cccc(-c2cncc(-n3cc(-c4ccc(C(=O)O)cc4)nn3)c2)c1	110	inactive	
Cc1cc(Oc2ccccc2F)ncc1-n1cc(-c2ccc(C(=O)O)cc2)nn1	64	inactive	
Cc1cc(Cl)ncc1-n1cc(-c2ccc(C(=O)O)cc2)nn1	> 250		
O=C(O)c1ccc(-c2cn(-c3ccc(Nc4ccccc4)nc3)nn2)cc1	110	29%	

Structure (SMILES)	IC50 [2] [µM]	inhibition (Human gammaherpesvirus 8 [3])	further results
Cc1cc(-c2ccccc2O)ncc1-n1cc(-c2ccc(C(=O)O)cc2)nn1	21	100%	inhibition (Human gammaherpesvirus 8 [4]): inactive; IC50 [5]: 34 µM; IC50 [7]: 30 µM; IC50 [9]: 156 µM
COc1cc(F)cc(-c2cncc(-n3cc(-c4ccc(C(=O)O)cc4)nn3)c2)c1			inhibition (Human gammaherpesvirus 8 [1]): inactive
OCc1ccc(-c2cn(-c3cccnc3)nn2)cc1			inhibition (Human gammaherpesvirus 8 [1]): inactive
Cc1cc(-c2cccc(CO)c2)ncc1-n1cc(-c2ccc(C(=O)O)cc2)nn1	25	100%	inhibition (Human gammaherpesvirus 8 [4]): inactive; IC50 [5]: 63 µM; inhibition (Human gammaherpesvirus 8 [6]): inactive; IC50 [7]: 64 µM
O=C(O)c1ccc(-c2cn(-c3cncc4ccc(Cl)cc34)nn2)cc1	17	100%	inhibition (Human gammaherpesvirus 8 [4]): inactive; IC50 [5]: 15 µM; IC50 [7]: 14 µM; IC50 [9]: 93 µM
O=C(O)c1ccc(-c2cn(-c3cncc(-c4ccccc4)c3)nn2)cc1	> 250		
O=C(O)c1ccc(-c2cn(-c3cncc(-c4cccc(O)c4)c3)nn2)cc1	153	20%	
CCOC(=O)c1ccc(-c2cn(-c3cccnc3)nn2)cc1			inhibition (Human gammaherpesvirus 8 [1]): inactive
COC(=O)c1ccc2cncc(-n3cc(-c4ccc(C(=O)O)cc4)nn3)c2c1	> 250		
O=C(O)c1ccc(-c2cn(Cc3cccnc3)nn2)cc1	> 250		
O=C(O)c1ccc(-c2cn(-c3cnccc3Cl)nn2)cc1	29	94%	
Cc1ccc(-c2cncc(-n3cc(-c4ccc(C(=O)O)cc4)nn3)c2)cc1C			inhibition (Human gammaherpesvirus 8 [1]): inactive
O=C(O)c1ccc(-c2cn(-c3ccc(O)nc3)nn2)cc1	214	75%	
O=C(O)c1ccc(-c2cn(-c3ccc(Oc4cccnc4)cc3)nn2)cc1	19	100%	inhibition (Human gammaherpesvirus 8 [4]): inactive; IC50 [5]: 25 µM; IC50 [7]: 15 µM; IC50 [9]: 64 µM
O=C(O)c1cccc(-c2cn(-c3cccnc3)nn2)c1	> 250		
Cc1cc(-c2ccc(Cl)cc2)ncc1-n1cc(-c2ccc(C(=O)O)cc2)nn1	58	30%	
O=C(O)c1ccc(-c2cn(-c3cncc(-c4ccc(CO)cc4)c3)nn2)cc1	> 250		
O=C(O)c1ccc(-c2cn(-c3ccc(Oc4ccccc4)cc3)nn2)cc1			inhibition (Human gammaherpesvirus 8 [1]): inactive
Cc1cncc(-n2cc(-c3ccc(C(=O)O)cc3)nn2)c1	45	78%	
O=C(O)c1ccc(-c2cn(-c3cncc(F)c3)nn2)cc1			inhibition (Human gammaherpesvirus 8 [1]): inactive
Cc1cc(Oc2ccccc2)ncc1-n1cc(-c2ccc(C(=O)O)cc2)nn1	198	inactive	
CC(=O)Nc1ccc(-c2cn(-c3cccnc3)nn2)cc1			inhibition (Human gammaherpesvirus 8 [1]): inactive
N#Cc1ccc(-c2cn(-c3cccnc3)nn2)cc1	> 250		
O=C(O)c1ccc(-c2cn(-c3cnccc3-c3ccccc3)nn2)cc1	18	100%	inhibition (Human gammaherpesvirus 8 [4]): inactive; IC50 [5]: 42 µM; inhibition (Human gammaherpesvirus 8 [6]): inactive; IC50 [7]: 52 µM
Cc1ccc2cncc(-n3cc(-c4ccc(C(=O)O)cc4)nn3)c2c1	8	100%	inhibition (Human gammaherpesvirus 8 [4]): Active; IC50 [8]: 60 µM; IC50 [5]: 8 µM; IC50 [7]: 9 µM; IC50 [9]: 53 µM; Activity (Human gammaherpesvirus 8 [10]): Active; inhibition (Human gammaherpesvirus 8 [11]): Active; inhibition (Human gammaherpesvirus 8 [12]): Active
O=C(O)c1ccc(-c2cn(-c3cncc(-c4ccc(F)c(F)c4)c3)nn2)cc1	> 250		
